From ChEMBL document CHEMBL1124260, “Synthesis and antitumor activity of quaternary ellipticine glycosides, a series of novel and highly active antitumor agents” (1988)
Several values for one entry are separate records, joined by “and”; a condition that tells them apart may be missing. Equal values may be shown once.

How the values were obtained:
Mus musculus [1] = assay: Effect on ip implanted EAC by ip administration at 20 mg/kg was for 5 days measured as increase in mean life span; format: functional; conditions: 120 h, route intraperitoneal
Outline: (§1)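 Drug in 0.9% NaCl was given ip for 5 consecutive days from 24 h after inoculation. ILS % came from treated vs control mean survival time, followed for 80 days.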

Mus musculus [2] = assay: Number of survivors out of 6 ip implanted sarcoma 180 leukemia mouse tested after 80 days at 80 mg/kg; format: functional; conditions: route intraperitoneal
Outline: (§2)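 Drug dissolved and diluted in saline just before use, given ip for 5 consecutive days starting 24 h after implant. Six mice per dose. Survivors counted at 80 days; ILS % taken from mean survival time of treated vs control mice.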

Mus musculus [3] = assay: Antitumor activity against ip implanted L1210 leukemia in mouse after ip administration of 30 mg/kg for 5 days expressed as increase in mean life span; format: functional; conditions: Mus musculus, L1210, ip, 120 h, route intraperitoneal
Outline: (§3)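 Drug was dissolved in 0.9% NaCl, diluted just before use and given ip once daily for 5 consecutive days, starting 24 h after transplant. ILS % = mean survival time of treated vs control mice, observed for 80 days.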

Mus musculus [4] = assay: Effect on ip implanted sarcoma 180 by ip administration for 5 days at 40 mg/kg was measured as increase in mean life span; format: functional; conditions: Sarcoma-180, ip, 120 h, route intraperitoneal
Outline: (§4)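 Saline-dissolved drug was dosed ip daily for 5 consecutive days starting 24 h later. Readout was ILS % (mean survival time of treated vs control) over an 80-day observation.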

Mus musculus [5] = assay: Effect on ip implanted sarcoma 180 by ip administration for 5 days at 80 mg/kg was measured as increase in mean life span; format: functional; conditions: Sarcoma-180, ip, 120 h, route intraperitoneal; outline: as §4
Mus musculus [6] = assay: Effect on ip implanted syngeneic B16 melanoma by ip administration for 9 days at 2.5 mg/kg was measured as increase in mean life span; conditions: 216 h
Mus musculus [7] = assay: Antitumor activity against ip implanted L1210 leukemia in mouse after ip administration of 10 mg/kg for 5 days expressed as increase in mean life span; format: functional; conditions: Mus musculus, L1210, ip, 120 h, route intraperitoneal; outline: as §3
Mus musculus [8] = assay: Number of survivors out of 6 ip-ip implanted EAC leukemia mouse tested after 80 days at 20 mg/kg; format: functional; outline: as §2
Mus musculus [9] = assay: Number of survivors out of 6 ip implanted sarcoma 180 leukemia mouse tested after 80 days at 40 mg/kg; format: functional; conditions: route intraperitoneal; outline: as §2
Mus musculus [10] = assay: Effect on ip implanted EAC by ip administration for 5 days at 5 mg/kg was measured as increase in mean life span; format: functional; conditions: 120 h, route intraperitoneal; outline: as §1
Mus musculus [11] = assay: Antitumor activity against ip implanted L1210 leukemia in mouse after ip administration of 5 mg/kg for 5 days expressed as increase in mean life span; format: functional; conditions: Mus musculus, L1210, ip, 120 h, route intraperitoneal; outline: as §3
Mus musculus [12] = assay: Effect on ip implanted EAC by ip administration for 5 days at 40 mg/kg was measured as increase in mean life span; format: functional; conditions: 120 h, route intraperitoneal; outline: as §1
Mus musculus [13] = assay: Number of survivors out of 6 ip implanted P388 leukemia mouse tested after 80 days at 40 mg/kg; format: functional; conditions: route intraperitoneal
Outline: (§5)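 P388 leukemia, 10^6 ascitic cells implanted ip in female BDF1 mice. Drug in saline given ip for 5 consecutive days from 24 h after transplant. Groups of six per dose level. Survivors/total recorded at the 80-day end of observation; ILS % from treated/control mean survival time.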

Mus musculus [14] = assay: Number of survivors out of 6 ip implanted P388 leukemia mouse tested after 80 days at 10 mg/kg; format: functional; conditions: route intraperitoneal; outline: as §5
Mus musculus [15] = assay: Number of survivors out of 6 ip-iv implanted L1210 leukemia mouse tested after 80 days at 30 mg/kg; format: functional
Outline: (§6)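 Female BDF1 mice bearing ip-implanted leukemia: 10^5 cells for L1210, 10^6 cells for P388. Drug dissolved in saline, given iv for 5 consecutive days beginning 24 h post-implant. Six mice per dose. Survivors scored at 80 days; ILS % from mean survival time relative to controls.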

Mus musculus [16] = assay: Effect on ip implanted EAC by ip administration for 5 days at 10 mg/kg was measured as increase in mean life span; format: functional; conditions: 120 h, route intraperitoneal; outline: as §1
Mus musculus [17] = assay: Antitumor activity against ip implanted L1210 leukemia in mouse after iv administration of 30 mg/kg for 5 days expressed as increase in mean life span; conditions: 120 h
Mus musculus [18] = assay: Antitumor activity against ip implanted P388 leukemia in mouse after iv administration of 20 mg/kg for 5 days expressed as increase in mean life span; conditions: 120 h
Mus musculus [19] = assay: Number of survivors out of 6 ip implanted L1210 leukemia mouse, tested after 80 days at 30 mg/kg; format: functional; conditions: route intraperitoneal
Outline: (§7)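 Female BDF1 mice implanted ip with ascitic fluid holding 10^5 L1210 cells. Saline-dissolved drug given ip daily on days 1-5, starting 24 h after implant. Six mice per dose group, followed 80 days. Survivors/total counted at day 80; ILS % from mean survival time vs controls.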

Mus musculus [20] = assay: Number of survivors out of 6 ip implanted P388 leukemia mouse tested after 80 days at 20 mg/kg; format: functional; conditions: route intraperitoneal; outline: as §5
Mus musculus [21] = assay: Antitumor activity against ip implanted L1210 leukemia in mouse after ip administration of 1.25 mg/kg for 5 days expressed as increase in mean life span; format: functional; conditions: 120 h, route intraperitoneal; outline: as §3
Mus musculus [22] = assay: Effect on ip implanted EAC by ip administration for 5 days at 80 mg/kg was measured as increase in mean life span; format: functional; conditions: 120 h, route intraperitoneal; outline: as §1
Mus musculus [23] = assay: Effect on ip implanted syngeneic B16 melanoma by ip administration of 20 mg/kg for 9 days measured as increase in mean life span; conditions: 216 h
Mus musculus [24] = assay: Number of survivors out of 6 ip implanted EAC leukemia mouse tested after 80 days at 10 mg/kg; format: functional; conditions: route intraperitoneal; outline: as §2
Mus musculus [25] = assay: Antitumor activity against ip implanted L1210 leukemia in mouse after ip administration of 40 mg/kg for 5 days expressed as increase in mean life span; format: functional; conditions: 120 h, route intraperitoneal; outline: as §3
Mus musculus [26] = assay: Number of survivors out of 6 ip-ip implanted L1210 leukemia mouse tested after 80 days at 40 mg/kg; format: functional; outline: as §7
Mus musculus [27] = assay: Inhibition of sc implanted syngeneic colon 38 carcinoma by ip administration at 40 mg/kg was on 1, 3, 5, 7, 9 days measured as inhibition ratio; format: functional; conditions: route subcutaneous
Outline: (§8)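 Tumor homogenate (70 mg) implanted into the axillary region of female BDF1 mice. Drug dissolved in 0.9% NaCl and diluted with saline just before use, then given ip on days 1, 3, 5, 7 and 9. Tumor length and width were measured by caliper on day 20 after inoculation and converted to estimated weight. Result reported as treated vs control tumor weight, T/C %.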

Mus musculus [28] = assay: Antitumor activity against ip implanted P388 leukemia in mouse after iv administration of 10 mg/kg for 5 days expressed as increase in mean life span; conditions: 120 h
Mus musculus [29] = assay: Effect on ip implanted syngeneic B16 melanoma by ip administration for 9 days at 10 mg/kg was measured as increase in mean life span; conditions: 216 h
Mus musculus [30] = assay: Number of survivors out of 6 ip-ip implanted EAC leukemia mouse tested after 80 days at 80 mg/kg; format: functional; outline: as §2
Mus musculus [31] = assay: Effect on ip implanted sarcoma 180 by ip administration for 5 days at 10 mg/kg was measured as increase in mean life span; format: functional; conditions: Sarcoma-180, ip, 120 h, route intraperitoneal; outline: as §4
Mus musculus [32] = assay: Effect on ip implanted sarcoma 180 by ip administration for 5 days at 20 mg/kg was measured as increase in mean life span; format: functional; conditions: Sarcoma-180, ip, 120 h, route intraperitoneal; outline: as §4
Mus musculus [33] = assay: Number of survivors out of 6 ip-ip implanted L1210 leukemia mouse tested after 80 days at 20 mg/kg; format: functional; outline: as §7
Mus musculus [34] = assay: Antitumor activity against ip implanted L1210 leukemia in mouse after ip administration of 20 mg/kg for 5 days expressed as increase in mean life span; format: functional; conditions: 120 h, route intraperitoneal; outline: as §3
Mus musculus [35] = assay: Inhibition of sc implanted syngeneic colon 38 carcinoma by ip administration at 50 mg/kg was on 1, 3, 5, 7, 9 days measured as inhibition ratio; format: functional; conditions: route subcutaneous; outline: as §8
Mus musculus [36] = assay: Antitumor activity against iv implanted L1210 leukemia in mouse after ip administration of 10 mg/kg for 5 days expressed as increase in mean life span; format: functional
Mus musculus [37] = assay: Number of survivors out of 6 ip-ip implanted EAC leukemia mouse tested after 80 days at 40 mg/kg; format: functional; outline: as §2
Mus musculus [38] = assay: Effect on ip implanted syngeneic B16 melanoma by ip administration for 9 days at 5 mg/kg was measured as increase in mean life span; conditions: 216 h
Mus musculus [39] = assay: Inhibition of sc implanted syngeneic colon 38 carcinoma by ip administration at 30 mg/kg was on 1, 3, 5, 7, 9 days measured as inhibition ratio; format: functional; conditions: route subcutaneous; outline: as §8
Mus musculus [40] = assay: Inhibition of sc implanted syngeneic colon 38 carcinoma by ip administration at 20 mg/kg was on 1, 3, 5, 7, 9 days measured as inhibition ratio; format: functional; conditions: route subcutaneous; outline: as §8
Mus musculus [41] = assay: Number of survivors out of 6 ip-iv implanted P388 leukemia mouse tested after 80 days at 20 mg/kg; format: functional; outline: as §6
Mus musculus [42] = assay: Antitumor activity against iv implanted L1210 leukemia in mouse after ip administration of 20 mg/kg for 5 days expressed as increase in mean life span; format: functional

Structure (SMILES): Cc1c2cc[n+]([C@@H]3OC[C@H](O)[C@H](O)[C@H]3O)cc2c(C)c2c1[nH]c1ccc(O)cc12.[Br-]
- ILS at 20 mg/kg (Mus musculus [1]): > 338%
- Cures@ 80 mg/kg (Mus musculus [2]): 2
- ILS at 30 mg/kg (Mus musculus [3]): > 860%
- ILS at 40 mg/kg (Mus musculus [4]): > 339%
- ILS at 80 mg/kg (Mus musculus [5]): > 353%
- ILS at 2.5 mg/kg (Mus musculus [6]): 38%
- ILS at 10 mg/kg (Mus musculus [7]): 113%
- Cures@ 20mg/kg (Mus musculus [8]): 1
- Cures@ 40mg/kg (Mus musculus [9]): 2
- ILS at 5 mg/kg (Mus musculus [10]): 95%
- ILS at 5 mg/kg (Mus musculus [11]): 57%
- ILS at 40 mg/kg (Mus musculus [12]): > 518%
- Cures (Mus musculus [13]): 6
- Cures (Mus musculus [14]): 1
- Cures (Mus musculus [15]): 2
- ILS at 10 mg/kg (Mus musculus [16]): > 297%
- ILS at 30 mg/kg (Mus musculus [17]): > 344%
- ILS at 20 mg/kg (Mus musculus [18]): > 394%
- Cures (Mus musculus [19]): 5
- Cures (Mus musculus [20]): 3
- ILS at 1.25 mg/kg (Mus musculus [21]): 37%
- ILS at 80 mg/kg (Mus musculus [22]): > 492%
- ILS at 20 mg/kg (Mus musculus [23]): 60%
- Cures@ 10mg/kg (Mus musculus [24]): 1
- ILS at 40 mg/kg (Mus musculus [25]): > 713%
- Cures (Mus musculus [26]): 4
- T/C @ 40mg/kg (Mus musculus [27]): 7%
- ILS at 10 mg/kg (Mus musculus [28]): 83%
- ILS at 10 mg/kg (Mus musculus [29]): 46%
- Cures (Mus musculus [30]): 5
- ILS at 10 mg/kg (Mus musculus [31]): 117%
- ILS at 20 mg/kg (Mus musculus [32]): 282%
- Cures (Mus musculus [33]): 1
- ILS at 20 mg/kg (Mus musculus [34]): > 251%
- T/C @ 50mg/kg (Mus musculus [35]): 4%
- ILS (Mus musculus [36]): 82% and >214%
- Cures@ 40mg/kg (Mus musculus [37]): 5
- ILS at 5 mg/kg (Mus musculus [38]): 44%
- T/C @ 30mg/kg (Mus musculus [39]): 59%
- T/C @ 20mg/kg (Mus musculus [40]): 66%
- Cures (Mus musculus [41]): 2
- ILS (Mus musculus [42]): 198% and >549%
